# Laboratory results reported in PMC8165011 (European journal of medicinal chemistry, 2021).
# Read-outs that look alike come from different tables or passages of the source.
# Assays:
# Type in all cases: cell-based
# [1] = test system: S. aureus ATCC 700699 (Sa99); assay: MIC assay; conditions: for MIC Sa99: S. aureus ATCC 700699
# [2] = test system: tested Gram-positive strains; assay: MIC assay, summary over the tested Gram-positive strains; conditions: for antimicrobial activity (in words): tested Gram-positive strains
# How it was run: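 CLSI standard broth microdilution. Test compound started at 50 µg/ml and serially diluted 2-fold. Run in triplicate.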
# [3] = test system: S. aureus ATCC 25923 (Sa23), antibiotic susceptible; assay: MIC assay
# [4] = test system: S. aureus BAA-2312 (Sa12), antibiotic-resistant; assay: MIC assay
# [5] = test system: S. aureus ATCC 33591 (Sa91); assay: MIC assay
# [6] = test system: S. aureus ATCC 33592 (Sa92); assay: MIC assay
# [7] = test system: S. epidermidis ATCC 700296 (Se); assay: MIC assay
# [8] = test system: Bacillus subtilis ATCC 6623 (Bs); assay: MIC assay
# [9] = test system: vancomycin-resistant E. faecium ATCC 700221 (Ef21); assay: MIC assay
# [10] = test system: antibiotic susceptible E. faecalis ATCC 29212 (Ef12); assay: MIC assay; conditions: for MIC Efl2: E. faecalis ATCC 29212; for MIC: Enterococcus faecalis, ATCC29212, read-out: MIC Efl2
# [11] = test system: S. aureus and E. faecalis biofilms; assay: Biofilm inhibition and destruction at 4x and 8xMIC; conditions: 4x and 8xMIC (data not shown)
# [12] = test system: S. aureus ATCC 700699 (MRSA) stationary phase persister cells; assay: Persister cell killing assay; conditions: 64xMIC
# [13] = test system: S. aureus ATCC 25923 (MSSA); assay: Multistep
# [14] = test system: S. aureus ATCC 700699 (MRSA); assay: Multistep; conditions: within two weeks of the start
# [15] = test system: E. faecalis clinical isolates (VRE); assay: MIC against clinical isolates of E. faecalis; conditions: Enterococcus faecalis, VRE
# [16] = test system: E. faecium clinical isolates (VRE); assay: MIC against clinical isolates of E. faecium; conditions: Enterococcus faecium, VRE
# [17] = test system: S. aureus clinical isolates (MSSA, MRSA); assay: MIC against clinical isolates of S. aureus; conditions: Staphylococcus aureus, MRSA|MSSA
compound,measurement,setting,value
"O=C(O)c1ccc(-n2cc(CNc3cccc(C(F)(F)F)c3)c(-c3ccc(C(F)(F)F)cc3)n2)cc1 [Compound 48, 4-[4-[[3-(trifluoromethyl)anilino]methyl]-3-[4-(trifluoromethyl)phenyl]pyrazol-1-yl]benzoic acid]",MIC,"[1]; Staphylococcus aureus, ATCC700699, read-out: MIC Sa99",0.39 mg/L
same,antimicrobial activity (in words),[2],potent activity
4-[4-[(3-fluoroanilino)methyl]-3-(p-tolyl)pyrazol-1-yl]benzoic acid [Compound 42],MIC Sa23,[3],3.12 mg/L
same,MIC Sal2,[4],3.12 mg/L
same,MIC Sa91,[5],3.12 mg/L
same,MIC Sa99,[1],3.12 mg/L
same,MIC Sa92,[6],3.12 mg/L
same,MIC Se,[7],6.25 mg/L
same,MIC Bs,[8],1.56 mg/L
same,MIC Ef21,[9],6.25 mg/L
same,MIC Efl2,[10],25 mg/L
"O=C(O)c1ccc(-n2cc(CNc3cccc(OC(F)(F)F)c3)c(-c3ccc(C(F)(F)F)cc3)n2)cc1 [Compound 50, 4-[4-[[3-(trifluoromethoxy)anilino]methyl]-3-[4-(trifluoromethyl)phenyl]pyrazol-1-yl]benzoic acid]",MIC,[2]; read-out: MIC values,0.78 to 3.12 mg/L
"O=C(O)c1ccc(-n2cc(CNc3ccc(Br)c(Cl)c3F)c(-c3ccc(C(F)(F)F)cc3)n2)cc1 [Compound 75, 4-[4-[(4-bromo-3-chloro-2-fluoro-anilino)methyl]-3-[4-(trifluoromethyl)phenyl]pyrazol-1-yl]benzoic acid]",MIC,[10],1.56 mg/L
same,biofilm inhibition and destruction,[11],> 95%
"CNC(C)C1CCC(N)C(OC2C(N)CC(N)C(OC3OCC(C)(O)C(NC)C3O)C2O)O1 (stereo not drawn) [gentamicin, reference compound]",effect on viability of MRSA persisters (in words),[12],did not affect the viability
"O=C(O)c1ccc(-n2cc(CNc3cccc(Br)c3)c(-c3ccc(C(F)(F)F)cc3)n2)cc1 [Compound 46, 4-{4-[(3-bromoanilino)methyl]-3-[4-(trifluoromethyl)phenyl]-1H-pyrazol-1-yl}benzoic acid]",MIC,[2]; read-out: MIC value as low as,≥ 0.78 mg/L
"Cc1ccc(NCc2cn(-c3ccc(C(=O)O)cc3)nc2-c2ccc(C(F)(F)F)cc2)cc1Cl [Compound 58, 4-[4-[(3-chloro-4-methyl-anilino)methyl]-3-[4-(trifluoromethyl)phenyl]pyrazol-1-yl]benzoic acid]",antimicrobial activity (in words),[2],inhibited the growth of tested bacteria efficiently
O=C(O)c1cn(C2CC2)c2cc(N3CCNCC3)c(F)cc2c1=O [ciprofloxacin],passage at which resistance started to develop,[13],7 passage
same,fold more resistant,[13]; within two weeks of the start,16 fold
same,fold more resistant,[14],16 fold
4-[4-[(4-chloroanilino)methyl]-3-(p-tolyl)pyrazol-1-yl]benzoic acid [Compound 45],MIC Sa23,[3],1.56 mg/L
same,MIC Sal2,[4],1.56 mg/L
same,MIC Sa91,[5],1.56 mg/L
same,MIC Sa99,[1],1.56 mg/L
same,MIC Sa92,[6],1.56 mg/L
same,MIC Se,[7],3.12 mg/L
same,MIC Bs,[8],0.78 mg/L
same,MIC Ef21,[9],1.56 mg/L
same,MIC Efl2,[10],6.25 mg/L
"NS(=O)(=O)c1ccc(NCc2cn(-c3ccc(C(=O)O)cc3)nc2-c2ccc(C(F)(F)F)cc2)cc1 [Compound 49, 4-[4-[(4-sulfamoylanilino)methyl]-3-[4-(trifluoromethyl)phenyl]pyrazol-1-yl]benzoic acid]",antimicrobial activity (in words),[2],almost eliminated the activity
"O=C(O)c1ccc(-n2cc(CNc3ccccc3)c(-c3ccc(C(F)(F)F)cc3)n2)cc1 [Compound 41, 4-[4-(anilinomethyl)-3-[4-(trifluoromethyl)phenyl]pyrazol-1-yl]benzoic acid]",MIC,[2]; read-out: MIC value as low as,≥ 3.12 mg/L
"O=C(O)c1ccc(-n2cc(CNc3ccc(Br)cc3)c(-c3ccc(C(F)(F)F)cc3)n2)cc1 [Compound 47, 4-[4-[(4-bromoanilino)methyl]-3-[4-(trifluoromethyl)phenyl]pyrazol-1-yl]benzoic acid]",MIC,[2]; read-out: MIC value as low as,≥ 0.78 mg/L
"O=C(O)c1ccc(-n2cc(CNc3cc(F)c(C(F)(F)F)cc3F)c(-c3ccc(C(F)(F)F)cc3)n2)cc1 [Compound 76, 4-[4-[[2,5-difluoro-4-(trifluoromethyl)anilino]methyl]-3-[4-(trifluoromethyl)phenyl]pyrazol-1-yl]benzoic acid]",MIC,[10],3.12 mg/L
4-[4-[(3-chloroanilino)methyl]-3-(p-tolyl)pyrazol-1-yl]benzoic acid [Compound 44],MIC Sa23,[3],1.56 mg/L
same,MIC Sal2,[4],1.56 mg/L
same,MIC Sa91,[5],0.78 mg/L
same,MIC Sa99,[1],0.78 mg/L
same,MIC Sa92,[6],1.56 mg/L
same,MIC Se,[7],3.12 mg/L
same,MIC Bs,[8],0.78 mg/L
same,MIC Ef21,[9],0.78 mg/L
same,MIC Efl2,[10],12.5 mg/L
"Cc1onc(-c2ccccc2)c1C(=O)N[C@@H]1C(=O)N2[C@@H]1SC(C)(C)[C@@H]2C(=O)O [Oxa, Oxacillin]",MIC,"[15]; E. faecalis 1088051, VRE",64 mg/L
same,MIC,"[15]; E. faecalis 1091563, VRE",64 mg/L
same,MIC,"[15]; E. faecalis 1091720, VRE",64 mg/L
same,MIC,"[15]; E. faecalis 1094112, VRE",> 64 mg/L
same,MIC,"[15]; E. faecalis 1100440, VRE",> 64 mg/L
same,MIC,"[16]; E. faecium 1088168, VRE",> 64 mg/L
same,MIC,"[16]; E. faecium 1088228, VRE",> 64 mg/L
same,MIC,"[16]; E. faecium 1088925, VRE",> 64 mg/L
same,MIC,"[16]; E. faecium 1089544, VRE",> 64 mg/L
same,MIC,"[16]; E. faecium 1091282, VRE",> 64 mg/L
same,MIC,"[17]; S. aureus 1088064, MRSA",64 mg/L
same,MIC,"[17]; S. aureus 1088610, MRSA",64 mg/L
same,MIC,"[17]; S. aureus 1088888, MRSA",> 64 mg/L
same,MIC,"[17]; S. aureus 1089106, MRSA",64 mg/L
"O=C(O)c1ccc(-n2cc(CNc3ccc(C(=O)O)c(C(F)(F)F)c3)c(-c3ccc(C(F)(F)F)cc3)n2)cc1 [Compound 67, 4-[[1-(4-carboxyphenyl)-3-[4-(trifluoromethyl)phenyl]pyrazol-4-yl]methylamino]-2-(trifluoromethyl)benzoic acid]",antimicrobial activity (in words),[2],eliminated the activity
"O=C(O)c1ccc(-n2cc(CNc3cc(Cl)c(O)c(Cl)c3)c(-c3ccc(C(F)(F)F)cc3)n2)cc1 [Compound 78, 4-[4-[(3,5-dichloro-4-hydroxy-anilino)methyl]-3-[4-(trifluoromethyl)phenyl]pyrazol-1-yl]benzoic acid]",antimicrobial activity (in words),[2],inactivity
4-[4-[(4-fluoroanilino)methyl]-3-(p-tolyl)pyrazol-1-yl]benzoic acid [Compound 43],MIC Sa23,[3],6.25 mg/L
same,MIC Sal2,[4],3.12 mg/L
same,MIC Sa91,[5],6.25 mg/L
same,MIC Sa99,[1],6.25 mg/L
same,MIC Sa92,[6],12.5 mg/L
same,MIC Se,[7],12.5 mg/L
same,MIC Bs,[8],1.56 mg/L
same,MIC Ef21,[9],6.25 mg/L
same,MIC Efl2,[10],25 mg/L
"O=C(O)c1ccc(-n2cc(CNc3ccc(N4CCOCC4)c(C(F)(F)F)c3)c(-c3ccc(C(F)(F)F)cc3)n2)cc1 [Compound 68, 4-[4-[[4-morpholino-3-(trifluoromethyl)anilino]methyl]-3-[4-(trifluoromethyl)phenyl]pyrazol-1-yl]benzoic acid]",antimicrobial activity (in words),[2],highly potent
"O=C(O)c1ccc(-n2cc(CNc3ccc(Br)c(C(F)(F)F)c3)c(-c3ccc(C(F)(F)F)cc3)n2)cc1 [Compound 63, 4-[4-[[4-bromo-3-(trifluoromethyl)anilino]methyl]-3-[4-(trifluoromethyl)phenyl]pyrazol-1-yl]benzoic acid]",MIC,[10],1.56 mg/L
